Measured values from different studies.
Compare with care: the assays were run in different laboratories.
Target: Mitogen-activated protein kinase 13 (MAPK13, Homo sapiens, UniProt O15264)

SMILES	read-out	action	method	tested at	endpoint	value
Cc1nc(C2CCN(C(=O)c3ccc(OC(F)(F)F)cc3N)CC2)c2ncc(N3CCN(C)CC3)cc2n1	cell-free assay	–	competition with immobilised ligand	1 µM	remaining binding	100%
Cc1ccc(NC(=O)c2ccc(C)c(C(F)(F)F)c2)cc1C#Cc1nn(C2CCC(O)CC2)c2ncnc(N)c12 (centres unmarked)	cell-free assay	–	–	10 µM	remaining signal	80%
Cc1ccc(NC(=O)c2ccc(CN3CCN(C)CC3)cc2)cc1Nc1nc(-c2cccnc2)cs1	cell-free assay	–	–	0.5 µM	remaining signal	101%
COc1cc2ncnc(Nc3ccc(Oc4ccccc4)cc3C)c2cc1OC	enzyme activity	inhibitor	–	1 µM	inhibition	1%
O=C(NS(=O)(=O)c1ccc(NCC2CCOCC2)c([N+](=O)[O-])c1)c1ccc(N2CCN(Cc3ccc(C(F)(F)F)cc3-c3ccc(Cl)cc3)CC2)cc1Oc1cnc2[nH]ccc2c1	cell-free assay	–	competition with immobilised ligand	1 µM	remaining binding	99%
CCCOc1ccc(OC)c(F)c1C(=O)c1ccc(C(=O)N[C@@H]2CNC[C@H]2NC(=O)c2ccc3[nH]ncc3c2)cc1	enzyme activity	inhibitor	–	10 µM	remaining activity	93%
CN(C)C1CCN(CC#Cc2nn(C3CCCC3)c3nc(NCc4ccccc4)ncc23)C1 (centres unmarked)	enzyme activity	inhibitor	FRET	10 µM	inhibition	2%
COc1cc(Nc2cnc(C#N)c(O[C@H](C)CN(C)C)n2)ncc1-c1cnn(C)c1	enzyme activity	inhibitor	radiometric	1 µM	remaining activity	87%
Cc1noc([C@H]2C[C@@H](c3ccc(C(F)(F)F)cc3)CN(C(=O)N3CCS(=O)(=O)C3)C2)n1	cell-free assay	–	competition with immobilised ligand	1 µM	remaining binding	100%
CCN(CC)c1ccc(C2=NNC(=O)CC2C)cc1[N+](=O)[O-] (centres unmarked)	enzyme activity	inhibitor	–	10 µM	remaining activity	97%
Cc1cnc(NC2CCOCC2)nc1-n1cnc(C(=O)NC(CN)c2cc(F)cc(Cl)c2)c1 (centres unmarked)	enzyme activity	inhibitor	radiometric	1 µM	remaining activity	28%
CC1=C(C#N)[C@@H](c2ccc3[nH]nc(C)c3c2)C(C#N)=C(c2ccc(Cl)cc2)N1	cell-free assay	–	competition with immobilised ligand	1 µM	remaining binding	100%
Cc1sc(C(=O)NC2COC2)cc1-n1cc(NC(=O)Nc2c(F)cccc2Cl)cn1	enzyme activity	inhibitor	–	10 µM	remaining activity	89.2%
CN1CCC2(CC1)NC(=O)c1c(c3ccc(Cl)c(Cl)c3n1C)C2C#N (racemic)	thermal stability	–	DSF	10 µM	ΔTm	0.4 °C
Cc1ccc(Nc2nccc(N(C)c3ccc4c(C)n(C)nc4c3)n2)cc1S(N)(=O)=O	enzyme activity	inhibitor	–	10 µM	inhibition	0%
Cn1c2c(Cl)c(Cl)ccc2c2cc(N)[nH]c(=O)c21	thermal stability	–	DSF	10 µM	ΔTm	0.5 °C
CNC(=O)Nc1ccc2c(c1)[C@@]1(CC2)OC(=O)N(CC(=O)N(Cc2ccc(F)cc2)[C@@H](C)C(F)(F)F)C1=O	cell-free assay	–	competition with immobilised ligand	1 µM	remaining binding	97%
Cn1c2c(c3ccc(Cl)c(Cl)c31)C(C#N)C1(CCCC1)NC2=O (centres unmarked)	thermal stability	–	DSF	10 µM	ΔTm	-0.1 °C

SMILES	read-out	action	method	tested at	endpoint	value
CNC(=O)c1ccc(Nc2ncc(C(F)(F)F)c(NCc3nccnc3N(C)S(C)(=O)=O)n2)cc1	cell-free assay	–	competition with immobilised ligand	0.1 µM	remaining binding	91%
N#CCCc1ccc2c(c1)-c1[nH]c3ccc([N+](=O)[O-])cc3c1CC(=O)N2	cell-free assay	–	–	0.5 µM	remaining signal	98.2%
O=C(Nc1cnn(-c2csc(C(=O)NC3COC3)c2)c1)Nc1ccccc1Cl	enzyme activity	inhibitor	–	5 µM	remaining activity	122%
CCCS(=O)(=O)Nc1ccc(F)c(C(=O)c2c[nH]c3ncc(-c4ccc(Cl)cc4)cc23)c1F	enzyme activity	inhibitor	–	1 µM	inhibition	< 10%
CNC(=O)c1cc(Oc2ccc(NC(=O)Nc3ccc(Cl)c(C(F)(F)F)c3)cc2)ccn1	enzyme activity	inhibitor	–	10 µM	inhibition	56%
Cn1c2c(c3ccc(Cl)c(Cl)c31)C(C#N)C(C)(C)NC2=O (centres unmarked)	thermal stability	–	DSF	10 µM	ΔTm	1.4 °C
COc1cc(-c2cc(-c3ccc(N4CCNCC4)cc3)cnc2C)cc(OC)c1OC	enzyme activity	inhibitor	–	1 µM	inhibition	1%
O=C(Nc1cccnn1)N1CCC(=Cc2cccc(Oc3ccc(C(F)(F)F)cn3)c2)CC1	cell-free assay	–	competition with immobilised ligand	1 µM	remaining binding	86%
CN(c1ncccc1CNc1nc(Nc2ccc3c(c2)CC(=O)N3)ncc1C(F)(F)F)S(C)(=O)=O	enzyme activity	inhibitor	–	1 µM	inhibition	42.1%
O=C1NC(=O)c2cc(Nc3ccc(F)cc3)c(Nc3ccc(F)cc3)cc21	cell-free assay	–	–	0.5 µM	remaining signal	99.4%
CCN(CC)CCNC(=O)c1c(C)[nH]c(/C=C2\C(=O)Nc3ccc(F)cc32)c1C	enzyme activity	inhibitor	–	0.3 µM	inhibition	-17%
CNCc1ccccc1-c1csc([C@H](C)Nc2nc(C)nc3cc(OC)c(OC)cc23)c1	cell-free assay	–	competition with immobilised ligand	1 µM	remaining binding	100%
Cn1c2c(c3ccc(Cl)c(Cl)c31)C(C#N)C1(CCOCC1)NC2=O (centres unmarked)	thermal stability	–	DSF	10 µM	ΔTm	0.4 °C
CC(C)(C)c1nc(-c2cccc(NS(=O)(=O)c3c(F)cccc3F)c2F)c(-c2ccnc(N)n2)s1	enzyme activity	inhibitor	radiometric	1 µM	remaining activity	85%
CC(C)(C)C(=O)c1sc(NC2CCCCC2)nc1N	enzyme activity	inhibitor	–	10 µM	remaining activity	102%
CNC(=O)c1cc2c(Oc3ccc(NC(=O)C4(C(=O)Nc5ccc(F)cc5)CC4)cc3)ccnc2cc1OC	enzyme activity	inhibitor	radiometric	1 µM	inhibition	83%
Cn1c(=O)n(-c2ccc(C(C)(C)C#N)cc2)c2c3cc(-c4cnc5ccccc5c4)ccc3ncc21	enzyme activity	inhibitor	–	10 µM	remaining activity	100%
